Measurements from ChEMBL document CHEMBL2390952, “Novel triazolo-pyrrolopyridines as inhibitors of Janus kinase 1” (Bioorg Med Chem Lett, 2013).

What was measured:
[1] = Half life in human liver microsomes; type: ADME, Microsome
How it was run: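 Half-life measured by incubation with in vitro preparations of human liver microsomes.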

[2] = Lipophilicity, log D of the compound at pH 7.2; type: physicochemical; details: buffer
How it was run: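 Log D determined experimentally at pH 7.2.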

[3] = AUC in Sprague-Dawley rat at 5 mg/kg, po; type: ADME, organism-based; design: dose 5 mg/kg, route oral; details: plasma
How it was run: (§1)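 Rat pharmacokinetics given as mean profiles from three animals. Values normalized to 1 mg/kg iv and 5 mg/kg po. Clearance is plasma clearance after iv dosing.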

[4] = Clearance in Sprague-Dawley rat at 1 mg/kg, iv; type: ADME, organism-based; design: dose 1 mg/kg, route intravenous; details: in vivo; how it was run: as §1
[5] = Cmax in Sprague-Dawley rat at 5 mg/kg, po; type: ADME, organism-based; design: dose 5 mg/kg, route oral; details: in vivo; how it was run: as §1
[6] = Oral bioavailability in Sprague-Dawley rat at 5 mg/kg; type: ADME, organism-based; details: in vivo; how it was run: as §1
Homo sapiens [7] = species: Homo sapiens; assay: Selectivity ratio of Ki for JAK2 (unknown origin) to Ki for JAK1 (unknown origin)
How it was run: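 Biochemical JAK enzyme assay giving Ki, reported as the arithmetic mean of at least three separate determinations. Selectivity is taken as JAK2 Ki divided by JAK1 Ki.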

[8] = Apparent permeability from apical to basolateral side in MDCK cells; type: ADME, cell-based, Canis lupus familiaris; details: dog
How it was run: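 MDCK cells grown in transwell culture. Apparent permeability measured in the apical-to-basolateral direction and reported as the arithmetic mean of at least two separate determinations.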

TF-1 = assay: Selectivity ratio of EC50 for JAK2-mediated STAT5 phosphorylation in EPO-induced human TF1 cells to EC50 for JAK1-mediated STAT3 phosphorylation in IL6-induced human TF1 cells; type: cell-based
[9] = biological target: T1, Tyrosine-protein kinase JAK1 (Homo sapiens, UniProt P23458); assay: Inhibition of JAK1-mediated STAT3 phosphorylation in IL6-induced human TF1 cells; type: cell-based, TF-1
[10] = biological target: Tyrosine-protein kinase JAK2 (Homo sapiens, UniProt O60674); assay: Inhibition of JAK2 (unknown origin)
[11] = biological target: T1, Tyrosine-protein kinase JAK1; assay: Inhibition of JAK1 (unknown origin)
Homo sapiens [12] = species: Homo sapiens; assay: Selectivity ratio of Ki for TYK2 (unknown origin) to Ki for JAK1 (unknown origin)
[13] = biological target: Non-receptor tyrosine-protein kinase TYK2 (Homo sapiens, UniProt P29597); assay: Inhibition of TYK2 (unknown origin)
Homo sapiens [14] = species: Homo sapiens; assay: Selectivity ratio of Ki for JAK3 (unknown origin) to Ki for JAK1 (unknown origin)
[15] = biological target: T2, Tyrosine-protein kinase JAK3 (Homo sapiens, UniProt P52333); assay: Inhibition of JAK3 (unknown origin)
T2 sequence (P52333 whole entry): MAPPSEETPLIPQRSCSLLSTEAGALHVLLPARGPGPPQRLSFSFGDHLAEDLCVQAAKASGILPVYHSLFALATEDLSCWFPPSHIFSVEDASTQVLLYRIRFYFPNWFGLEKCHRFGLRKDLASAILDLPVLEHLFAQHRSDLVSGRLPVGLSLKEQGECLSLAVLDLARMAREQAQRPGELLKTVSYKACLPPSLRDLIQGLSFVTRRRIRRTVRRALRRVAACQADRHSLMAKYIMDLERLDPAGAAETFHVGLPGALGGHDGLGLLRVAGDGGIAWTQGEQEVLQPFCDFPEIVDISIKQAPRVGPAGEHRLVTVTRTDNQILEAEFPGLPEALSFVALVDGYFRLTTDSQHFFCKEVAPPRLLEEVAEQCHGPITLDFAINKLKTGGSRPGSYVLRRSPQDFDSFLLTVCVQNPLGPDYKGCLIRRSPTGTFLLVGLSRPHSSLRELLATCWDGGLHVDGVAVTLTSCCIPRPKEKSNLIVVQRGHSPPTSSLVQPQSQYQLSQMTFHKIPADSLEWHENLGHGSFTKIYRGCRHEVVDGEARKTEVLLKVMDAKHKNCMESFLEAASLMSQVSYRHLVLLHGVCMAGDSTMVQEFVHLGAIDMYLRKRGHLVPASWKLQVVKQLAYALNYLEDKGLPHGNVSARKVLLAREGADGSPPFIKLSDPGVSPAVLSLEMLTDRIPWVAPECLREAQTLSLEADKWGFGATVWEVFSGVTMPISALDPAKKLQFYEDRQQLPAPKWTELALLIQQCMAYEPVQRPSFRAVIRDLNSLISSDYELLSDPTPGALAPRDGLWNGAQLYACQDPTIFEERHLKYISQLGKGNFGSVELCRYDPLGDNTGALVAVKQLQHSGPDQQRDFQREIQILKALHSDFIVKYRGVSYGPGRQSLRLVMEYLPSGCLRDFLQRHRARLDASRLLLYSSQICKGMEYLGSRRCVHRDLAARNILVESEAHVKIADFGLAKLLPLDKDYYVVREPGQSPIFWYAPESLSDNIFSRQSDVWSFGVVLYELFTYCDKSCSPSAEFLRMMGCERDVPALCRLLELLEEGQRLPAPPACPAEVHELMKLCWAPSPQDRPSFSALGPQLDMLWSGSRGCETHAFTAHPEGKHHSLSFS

[16] = Dissociation constant, pKa of the compound; type: physicochemical
[17] = biological target: T3, Serine/threonine-protein kinase D1 (Homo sapiens) (UniProt Q15139); assay: Inhibition of protein kinase D1 (unknown origin) relative to control; details: concentration not given here
T3 sequence (whole entry): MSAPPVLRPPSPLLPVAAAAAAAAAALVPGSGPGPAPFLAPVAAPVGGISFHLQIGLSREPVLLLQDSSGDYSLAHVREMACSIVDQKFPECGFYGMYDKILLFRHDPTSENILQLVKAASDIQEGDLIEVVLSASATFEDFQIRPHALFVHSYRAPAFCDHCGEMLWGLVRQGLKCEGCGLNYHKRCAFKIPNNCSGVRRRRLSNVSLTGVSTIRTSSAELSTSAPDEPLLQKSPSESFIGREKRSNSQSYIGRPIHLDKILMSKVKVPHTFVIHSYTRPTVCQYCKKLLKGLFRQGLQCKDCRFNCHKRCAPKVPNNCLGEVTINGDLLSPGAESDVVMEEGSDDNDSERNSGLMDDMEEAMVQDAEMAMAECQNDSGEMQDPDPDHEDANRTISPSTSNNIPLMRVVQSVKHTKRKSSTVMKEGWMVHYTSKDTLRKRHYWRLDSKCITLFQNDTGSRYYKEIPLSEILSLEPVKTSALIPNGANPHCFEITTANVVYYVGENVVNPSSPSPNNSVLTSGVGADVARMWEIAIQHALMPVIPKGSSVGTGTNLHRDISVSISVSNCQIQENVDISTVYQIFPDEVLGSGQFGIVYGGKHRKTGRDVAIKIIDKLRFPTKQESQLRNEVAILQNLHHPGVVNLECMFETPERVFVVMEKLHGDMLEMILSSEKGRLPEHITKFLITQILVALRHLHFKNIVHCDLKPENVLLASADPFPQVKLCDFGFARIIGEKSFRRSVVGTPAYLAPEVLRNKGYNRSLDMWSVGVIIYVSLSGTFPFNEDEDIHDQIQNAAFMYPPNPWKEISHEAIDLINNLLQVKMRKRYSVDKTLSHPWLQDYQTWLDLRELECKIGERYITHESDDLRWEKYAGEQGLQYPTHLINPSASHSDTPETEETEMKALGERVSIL
How it was run: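 Kinase selectivity panel of 50 non-JAK kinases. […] Percent inhibition scored, and enzymes inhibited by more than 40% were counted.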

T1 sequence (P23458 whole entry): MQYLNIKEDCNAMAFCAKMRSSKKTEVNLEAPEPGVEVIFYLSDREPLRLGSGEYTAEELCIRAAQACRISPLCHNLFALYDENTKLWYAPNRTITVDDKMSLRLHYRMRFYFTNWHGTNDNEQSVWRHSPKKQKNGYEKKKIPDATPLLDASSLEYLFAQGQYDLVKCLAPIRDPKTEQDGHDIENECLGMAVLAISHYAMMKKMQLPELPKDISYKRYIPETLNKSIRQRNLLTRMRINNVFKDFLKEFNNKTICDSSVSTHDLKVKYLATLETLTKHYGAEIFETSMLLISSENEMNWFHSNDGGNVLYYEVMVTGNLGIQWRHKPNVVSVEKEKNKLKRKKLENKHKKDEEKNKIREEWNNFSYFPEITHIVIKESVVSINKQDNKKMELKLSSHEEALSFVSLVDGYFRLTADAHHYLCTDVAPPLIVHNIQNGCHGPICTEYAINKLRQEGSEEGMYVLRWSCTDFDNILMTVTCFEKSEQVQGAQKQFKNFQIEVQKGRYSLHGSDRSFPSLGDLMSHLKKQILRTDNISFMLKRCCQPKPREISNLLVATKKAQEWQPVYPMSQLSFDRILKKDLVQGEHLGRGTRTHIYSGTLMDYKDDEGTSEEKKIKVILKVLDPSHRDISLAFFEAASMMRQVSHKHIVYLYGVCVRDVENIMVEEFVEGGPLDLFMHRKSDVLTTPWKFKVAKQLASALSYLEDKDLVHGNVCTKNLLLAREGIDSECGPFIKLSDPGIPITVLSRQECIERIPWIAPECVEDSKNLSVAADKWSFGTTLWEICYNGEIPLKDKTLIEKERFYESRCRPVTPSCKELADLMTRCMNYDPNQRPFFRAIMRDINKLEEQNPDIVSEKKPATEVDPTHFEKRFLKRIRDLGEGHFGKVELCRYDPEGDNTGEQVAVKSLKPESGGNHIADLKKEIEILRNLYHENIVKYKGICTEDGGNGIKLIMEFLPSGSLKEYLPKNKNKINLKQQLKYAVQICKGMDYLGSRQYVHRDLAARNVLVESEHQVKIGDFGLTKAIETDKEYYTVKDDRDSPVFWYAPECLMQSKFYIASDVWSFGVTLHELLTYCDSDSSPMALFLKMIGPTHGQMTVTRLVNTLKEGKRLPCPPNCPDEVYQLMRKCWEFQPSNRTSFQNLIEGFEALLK
Chain of Tyrosine-protein kinase JAK2 (O60674 whole entry): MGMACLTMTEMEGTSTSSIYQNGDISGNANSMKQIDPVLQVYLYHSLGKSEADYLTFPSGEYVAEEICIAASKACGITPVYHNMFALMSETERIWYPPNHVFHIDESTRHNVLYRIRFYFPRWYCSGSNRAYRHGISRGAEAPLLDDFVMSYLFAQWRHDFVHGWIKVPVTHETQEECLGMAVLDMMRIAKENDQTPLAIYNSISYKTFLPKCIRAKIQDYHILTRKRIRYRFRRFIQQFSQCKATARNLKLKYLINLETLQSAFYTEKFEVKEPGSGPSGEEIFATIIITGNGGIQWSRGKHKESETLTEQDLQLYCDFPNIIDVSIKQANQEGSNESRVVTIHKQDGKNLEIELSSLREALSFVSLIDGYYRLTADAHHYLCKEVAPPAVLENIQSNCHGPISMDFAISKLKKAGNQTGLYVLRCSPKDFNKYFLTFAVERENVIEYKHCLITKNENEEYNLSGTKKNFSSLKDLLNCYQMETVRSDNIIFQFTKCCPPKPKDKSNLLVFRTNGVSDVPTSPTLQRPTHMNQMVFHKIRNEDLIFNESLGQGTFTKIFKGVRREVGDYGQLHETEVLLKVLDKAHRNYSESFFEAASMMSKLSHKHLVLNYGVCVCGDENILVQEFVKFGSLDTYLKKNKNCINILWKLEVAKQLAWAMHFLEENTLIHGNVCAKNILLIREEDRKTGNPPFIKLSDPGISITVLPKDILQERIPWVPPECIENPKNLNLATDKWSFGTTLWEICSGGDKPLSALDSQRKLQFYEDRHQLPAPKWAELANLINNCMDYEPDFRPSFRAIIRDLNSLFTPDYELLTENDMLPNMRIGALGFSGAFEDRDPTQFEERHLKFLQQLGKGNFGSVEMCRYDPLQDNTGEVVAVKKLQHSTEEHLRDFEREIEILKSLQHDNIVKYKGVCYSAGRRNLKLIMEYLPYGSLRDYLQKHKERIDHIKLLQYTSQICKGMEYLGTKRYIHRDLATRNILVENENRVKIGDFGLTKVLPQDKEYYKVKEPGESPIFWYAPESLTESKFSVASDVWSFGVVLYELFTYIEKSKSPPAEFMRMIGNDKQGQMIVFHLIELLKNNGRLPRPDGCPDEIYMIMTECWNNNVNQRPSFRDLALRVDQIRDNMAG
Chain of Non-receptor tyrosine-protein kinase TYK2 (P29597 whole entry): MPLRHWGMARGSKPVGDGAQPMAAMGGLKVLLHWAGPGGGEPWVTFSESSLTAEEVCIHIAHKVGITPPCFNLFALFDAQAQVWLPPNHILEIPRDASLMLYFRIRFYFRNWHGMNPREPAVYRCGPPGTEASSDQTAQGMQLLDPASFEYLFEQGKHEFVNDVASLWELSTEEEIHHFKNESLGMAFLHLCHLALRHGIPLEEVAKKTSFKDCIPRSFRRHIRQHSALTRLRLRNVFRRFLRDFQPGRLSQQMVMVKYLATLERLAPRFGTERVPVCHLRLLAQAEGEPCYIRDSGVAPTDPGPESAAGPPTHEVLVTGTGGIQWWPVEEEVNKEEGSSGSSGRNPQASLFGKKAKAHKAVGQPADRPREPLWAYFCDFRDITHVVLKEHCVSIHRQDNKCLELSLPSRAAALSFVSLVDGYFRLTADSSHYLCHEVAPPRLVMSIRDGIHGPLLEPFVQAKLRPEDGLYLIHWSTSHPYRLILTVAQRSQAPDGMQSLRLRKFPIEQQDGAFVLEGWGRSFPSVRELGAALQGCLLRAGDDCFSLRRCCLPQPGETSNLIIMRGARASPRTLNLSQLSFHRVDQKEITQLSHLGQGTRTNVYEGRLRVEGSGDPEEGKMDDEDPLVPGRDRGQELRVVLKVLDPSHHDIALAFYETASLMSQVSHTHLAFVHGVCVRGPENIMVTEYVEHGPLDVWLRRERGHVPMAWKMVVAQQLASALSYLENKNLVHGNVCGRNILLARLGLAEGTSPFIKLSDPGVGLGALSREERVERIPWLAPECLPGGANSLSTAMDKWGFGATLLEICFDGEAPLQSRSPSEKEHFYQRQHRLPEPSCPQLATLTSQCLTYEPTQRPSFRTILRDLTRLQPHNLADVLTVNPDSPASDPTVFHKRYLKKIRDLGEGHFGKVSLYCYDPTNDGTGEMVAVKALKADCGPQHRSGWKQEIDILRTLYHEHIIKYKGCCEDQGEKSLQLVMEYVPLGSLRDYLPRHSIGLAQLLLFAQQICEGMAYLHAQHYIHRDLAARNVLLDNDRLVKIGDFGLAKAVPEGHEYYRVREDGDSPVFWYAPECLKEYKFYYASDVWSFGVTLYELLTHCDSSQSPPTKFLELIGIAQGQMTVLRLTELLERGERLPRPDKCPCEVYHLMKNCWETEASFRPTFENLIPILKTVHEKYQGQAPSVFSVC

half-life [1]	logD [2]	AUC [3]	clearance [4]	Cmax [5]	bioavailability [6]	Ratio Ki (Homo sapiens [7])	Papp A→B [8]	EC50 [9]	Ki [10]	Ki [11]	Ratio Ki (Homo sapiens [12])	Ki [13]	Ratio Ki (Homo sapiens [14])	Ki [15]	pKa [16]	inhibition [17]	SMILES	Ratio EC50 (TF-1)
1.2 h	1.76																O[C@H]1CC[C@H](n2nnc3cnc4[nH]ccc4c32)CC1	
1.9 h	1.12	1800 nM·h	2.64 L/h/kg	4.9 µM	28%	1.8	170 nm/s	0.138 µM	0.0037 µM	0.0021 µM							N#CCCN1CCC(n2nnc3cnc4[nH]ccc4c32)CC1	4.6
32 h	1.5	1000 nM·h	12.7 L/h/kg	0.7 µM	82%	6.7	140 nm/s	0.22 µM	0.053 µM	0.0079 µM	> 10	0.234 µM	> 10	0.369 µM			CC1(n2nnc3cnc4[nH]ccc4c32)CCN(S(C)(=O)=O)CC1	15
0.5 h						2		0.121 µM	0.015 µM	0.0085 µM							c1ccc(CN2CCC(n3nnc4cnc5[nH]ccc5c43)CC2)cc1	3.4
1.1 h						5.9			0.721 µM	0.121 µM							CN1CCC[C@H]1C(=O)N1CCC(n2nnc3cnc4[nH]ccc4c32)CC1	
5.8 h	1.36									> 3.76 µM							N#CCCO[C@H]1CC[C@H](n2nnc3cnc4[nH]ccc4c32)CC1	
1.3 h						1.7			1.23 µM	0.745 µM							c1cc2c(ncc3nnn(CC4CCNCC4)c32)[nH]1	
1.7 h	1.05	18000 nM·h	0.96 L/h/kg	4.6 µM	> 100%	1.9	130 nm/s	0.249 µM	0.012 µM	0.0062 µM							CS(=O)(=O)N1CCC(n2nnc3cnc4[nH]ccc4c32)CC1	4.8
15 h	0.77					2.7			0.057 µM	0.021 µM							F[C@@H]1CNCC[C@H]1n1nnc2cnc3[nH]ccc3c21 (racemic)	
4.8 h	2.08					2.3		0.433 µM	0.027 µM	0.012 µM							COC(=O)N[C@H]1CC[C@H](n2nnc3cnc4[nH]ccc4c32)CC1	4
	0.27					2.3			0.446 µM	0.198 µM							F[C@H]1CNCC[C@H]1n1nnc2cnc3[nH]ccc3c21 (racemic)	
	0.6	1000 nM·h	6.6 L/h/kg	0.4 µM	41%		37 nm/s	0.114 µM	0.0038 µM		> 10	0.02 µM	> 10	0.024 µM	1.96		N#CCC(=O)N1CCC[C@@H](n2nnc3cnc4[nH]ccc4c32)C1	6.8
	-0.35					3.2			0.669 µM	0.21 µM							c1cc2c(ncc3nnn(C4CCNCC4)c32)[nH]1	
0.9 h	3.53					4.2		0.127 µM	0.01 µM	0.0024 µM							CC(C)(C)OC(=O)N[C@@H]1CC[C@@H](n2nnc3cnc4[nH]ccc4c32)C1	4.3
4.3 h	1.98					2.8		0.395 µM	0.033 µM	0.012 µM							COC(=O)N[C@@H]1CC[C@@H](n2nnc3cnc4[nH]ccc4c32)C1 (racemic)	6.8
0.2 h						1.6				0.025 µM							c1ccc(CN2CCC[C@@H](n3nnc4cnc5[nH]ccc5c43)C2)cc1	
3.7 h	2.7					3.6		0.35 µM	0.017 µM	0.0047 µM							CC(C)CC(=O)N[C@H]1CC[C@H](n2nnc3cnc4[nH]ccc4c32)CC1	5
4.8 h	1.92					3.1			0.487 µM	0.156 µM							CC1(n2nnc3cnc4[nH]ccc4c32)CCN(CCC#N)CC1	
1 h	3.58					3.3			0.401 µM	0.12 µM							CC(C)(C)OC(=O)N[C@H]1CC[C@H](n2nnc3cnc4[nH]ccc4c32)CC1	
2.3 h	1.05	1400 nM·h	5.28 L/h/kg	0.9 µM	44%		72 nm/s							0.122 µM		44%	N#CCCN[C@H]1CC[C@H](n2nnc3cnc4[nH]ccc4c32)CC1	
1.1 h	-0.24																N[C@H]1CC[C@H](n2nnc3cnc4[nH]ccc4c32)CC1	
							3 nm/s								4.34		N#CCC(=O)N1CCC[C@@H](n2cnc3cnc4[nH]ccc4c32)C1	
0.7 h	2.03					1.7		0.414 µM	0.028 µM	0.016 µM							c1cncc(CN2CCC(n3nnc4cnc5[nH]ccc5c43)CC2)c1	2.7
